What was measured:
Type in all cases: functional, organism-based
Escherichia coli [1] = test: In vitro inhibition of Escherichia coli K-12 growth.
Escherichia coli [2] = test: In vitro concentration required for growth inhibition of Escherichia coli K-12 strain resistant to 10e-3 M 5-flourouracil
Method in brief: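 In vitro growth assay on an E. coli K-12 strain resistant to 10^-3 M 5-fluorouracil. IC50 is the concentration giving 50% inhibition of E. coli K-12 growth. The growth procedure follows earlier published methods.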

Escherichia coli [3] = test: In vitro concentration required for growth inhibition of 5-fluorouracil resistant strain of Escherichia coli in presence of cytosine metabolite at 10e-3 M concentration.
Escherichia coli [4] = test: In vitro concentration required for growth inhibition of 5-fluorouracil resistant strain of Escherichia coli in presence of thymidine metabolite at 10e-3 M concentration.
Escherichia coli [5] = test: In vitro concentration required for growth inhibition of 5-fluorouracil resistant strain of Escherichia coli in presence of uridine metabolite at 10e-3 M concentration.
Escherichia coli [6] = test: In vitro concentration required for growth inhibition of 5-fluorouracil resistant strain of Escherichia coli in presence of uracil metabolite at 10e-3 M concentration.
Escherichia coli [7] = test: In vitro concentration required for growth inhibition of 5-fluorouracil resistant strain of Escherichia coli in presence of cytidine metabolite at 10e-3 M concentration.
Escherichia coli [8] = test: In vitro concentration required for growth inhibition of 5-fluorouracil resistant strain of Escherichia coli in presence of 2'-deoxyuridine metabolite at 10e-3 M concentration.
Escherichia coli [9] = test: In vitro concentration required for growth inhibition of 5-fluorouracil resistant strain of Escherichia coli in presence of thymine metabolite at 10e-3 M concentration.
Escherichia coli [10] = test: In vitro concentration required for growth inhibition of 5-fluorouracil resistant strain of Escherichia coli in presence of 2'-deoxycytidine metabolite at 10e-3 M concentration.

| Compound | IC50 (Escherichia coli [1]) [µM] | further results |
| --- | --- | --- |
| Nc1ccn(COCCOC(=O)c2ccccc2)c(=O)n1 | 900 | – |
| O=C(OCCOCn1ccc(=O)[nH]c1=O)c1ccccc1 | 100 | – |
| CC(=O)Nc1ccn(COCCO)c(=O)n1 | > 1000 | – |
| CN(C)c1ccn(C)c(=O)n1 | 80 | – |
| Cc1cn(COCCOC(=O)c2ccccc2)c(=O)[nH]c1=O | 860 | – |
| Cn1ccc(=O)n(C)c1=O | 15 | – |
| O=C(OCCOCn1cc(F)c(=O)[nH]c1=O)c1ccccc1 | 9 | IC50 (Escherichia coli [2]): 180 µM |
| Cc1cn(COCCN)c(=O)[nH]c1=O | 310 | – |
| CC(=O)Nc1ccn(COCCN=[N+]=[N-])c(=O)n1 | > 1000 | – |
| O=c1ccn(COCCO)c(=O)[nH]1 | 320 | – |
| CC(=O)Nc1ccn(COCCOC(=O)Oc2ccccc2)c(=O)n1 | > 1000 | – |
| Cc1cn(COCCN=[N+]=[N-])c(=O)[nH]c1=O | 250 | – |
| Cc1cn(COCCO)c(=O)[nH]c1=O | > 1000 | – |
| COc1ccn(C)c(=O)n1 | 61 | – |
| O=c1[nH]c(=O)n(COCCO)cc1F | 1.2 | IC50 (Escherichia coli [2]): 4.2 µM; IC50 (Escherichia coli [3]): 7.4 µM; IC50 (Escherichia coli [4]): 1000 µM; IC50 (Escherichia coli [5]): 240 µM; IC50 (Escherichia coli [6]): 8.4 µM; IC50 (Escherichia coli [7]): 9.1 µM; IC50 (Escherichia coli [8]): 370 µM; IC50 (Escherichia coli [9]): 730 µM; IC50 (Escherichia coli [10]): 9.5 µM |
| CC(C)n1ccc(N)nc1=O | > 1000 | – |
| [N-]=[N+]=NCCOCn1ccc(N)nc1=O | 440 | – |
| Nc1ccn(COCCO)c(=O)n1 | 87 | – |
| NCCOCn1ccc(N)nc1=O | > 1000 | – |
| NC(=O)OCCOCn1ccc(N)nc1=O | 910 | – |
| CC(=O)C(C)n1ccc(N)nc1=O (configuration not stated) | 560 | – |
| CCCCCCC(C(C)=O)n1ccc(N)nc1=O (configuration not stated) | 30 | – |
